Measured values reported in ChEMBL document CHEMBL4312003, “Optimization of biaryloxazolidinone as promising antibacterial agents against antibiotic-susceptible and antibiotic-resistant gram-positive bacteria” (Eur J Med Chem, 2020).
Converted amounts (≈) assume the structure as drawn.

Legend:
[1] = Drug metabolism in rat plasma assessed as N-[[(5S)-3-[3-fluoro-4-[3-hydroxy-4-[(E)-(4-methylpiperazin-1-yl)iminomethyl]phenyl]phenyl]-2-oxo-oxazolidin-5-yl]methyl]acetamide formation administered vig ig route measured by UPLC-QTOF/MS analysis; format: ADME; conditions: po
[2] = Drug metabolism in rat plasma assessed as N-[[(5S)-3-[3-fluoro-4-[4-[(E)-piperazin-1-yliminomethyl]phenyl]phenyl]-2-oxo-oxazolidin-5-yl]methyl]acetamide formation administered vig ig route measured by UPLC-QTOF/MS analysis; format: ADME; conditions: po
[3] = Drug metabolism in rat plasma assessed as 4-[4-[(5S)-5-(acetamidomethyl)-2-oxo-oxazolidin-3-yl]-2-fluoro-phenyl]benzoic acid formation administered vig ig route measured by UPLC-QTOF/MS analysis; format: ADME; conditions: po
[4] = Metabolic stability in rat assessed as half life measured after intragastric administration; format: ADME; conditions: in vivo, po
[5] = Solubility of compound in water by UV spectrophotometric analysis; format: physicochemical
[6] = Drug metabolism in rat plasma assessed as N-[[(5S)-3-[3-fluoro-4-(4-formylphenyl)phenyl]-2-oxo-oxazolidin-5-yl]methyl]acetamide formation administered vig ig route measured by UPLC-QTOF/MS analysis; format: ADME; conditions: po
[7] = test system: Enterococcus faecalis; assay: Potency index, ratio of rade-zolid MIC to compound MIC for antibacterial activity against linezolid-resistant Enterococcus faecalis by CLSI protocol based broth liquid microdilution method; format: functional
[8] = test system: Staphylococcus aureus; assay: Potency index, ratio of rade-zolid MIC to compound MIC for antibacterial activity against methicillin-sensitive Staphylococcus aureus by CLSI protocol based broth liquid microdilution method; format: functional
[9] = test system: Staphylococcus aureus; assay: Antibacterial activity against methicillin-resistant Staphylococcus aureus assessed as complete reduction in bacterial cell growth by CLSI protocol based broth liquid microdilution method; format: functional
Method in brief: (§1)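 Broth liquid microdilution per CLSI guidelines; isolates identified on an automated MicroScan system before testing. MIC taken as lowest concentration giving total inhibition of bacterial growth, reported in μg/mL. S. aureus ATCC29213 run as the control strain.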

[10] = test system: Enterococcus faecium; assay: Antibacterial activity against vancomycin-resistant Enterococcus faecium assessed as complete reduction in bacterial cell growth by CLSI protocol based broth liquid microdilution method; format: functional; method in brief: as §1
[11] = test system: Enterococcus faecalis; assay: Antibacterial activity against clinical isolates of linezolid-resistant Enterococcus faecalis assessed as complete reduction in bacterial cell growth by CLSI protocol based broth liquid microdilution method; format: functional; method in brief: as §1
[12] = test system: Enterococcus faecium; assay: Antibacterial activity against clinical isolates of vancomycin-resistant Enterococcus faecium assessed as complete reduction in bacterial cell growth by CLSI protocol based broth liquid microdilution method; format: functional; method in brief: as §1
[13] = test system: Enterococcus faecium; assay: Potency index, ratio of rade-zolid MIC to compound MIC for antibacterial activity against vancomycin-resistant Enterococcus faecium by CLSI protocol based broth liquid microdilution method; format: functional
[14] = test system: Staphylococcus aureus; assay: Potency index, ratio of rade-zolid MIC to compound MIC for antibacterial activity against Staphylococcus aureus ATCC 29213 by CLSI protocol based broth liquid microdilution method; format: functional
[15] = test system: Staphylococcus aureus; assay: Antibacterial activity against clinical isolates of methicillin-sensitive Staphylococcus aureus assessed as reduction in bacterial cell growth by CLSI protocol based broth microdilution method; format: functional; method in brief: as §1
[16] = test system: Enterococcus faecalis; assay: Antibacterial activity against linezolid-resistant Enterococcus faecalis assessed as complete reduction in bacterial cell growth by CLSI protocol based broth liquid microdilution method; format: functional; method in brief: as §1
[17] = test system: Staphylococcus aureus; assay: Antibacterial activity against Staphylococcus aureus ATCC 29213 assessed as complete reduction in bacterial cell growth by CLSI protocol based broth liquid microdilution method; format: functional; method in brief: as §1
[18] = test system: Staphylococcus aureus; assay: Antibacterial activity against methicillin-sensitive Staphylococcus aureus assessed as complete reduction in bacterial cell growth by CLSI protocol based broth liquid microdilution method; format: functional; method in brief: as §1
[19] = test system: HepG2; assay: Cytotoxicity against human HepG2 cells assessed as reduction in cell viability incubated for 48 hrs by MTT assay; format: cell-based; conditions: HepG2, 48 h
Method in brief: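 HepG2 cells were grown in RPMI1640 with 10% FBS and plated at about 4×10^4 cells/well in MEM. After 24 h at 37 °C in 5% CO2, compounds were added at the indicated final concentrations for 48 h. MTT was added (0.5 mg/mL final) for 4 h at 37 °C and the formazan dissolved in DMSO. Absorbance was read at 492 nm (630 nm reference). Each compound was tested three times; IC50 given as mean ± SD.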

[20] = Stability in simulated gastric acid assessed as compound remaining at pH 1.2 incubated for 1.5 hrs; format: ADME; conditions: read-out: Stability
[21] = test system: Staphylococcus aureus; assay: Potency index, ratio of MIC of linezolid to MIC of compound for antibacterial activity against clinical isolates of methicillin-sensitive Staphylococcus aureus by CLSI protocol based broth liquid microdilution method; format: functional
[22] = Stability in simulated gastric acid assessed as compound remaining at pH 1.2 incubated for 0.5 hrs; format: ADME; conditions: read-out: Stability
[23] = biological target: T1, MAO-A (Homo sapiens, UniProt P21397); assay: Inhibition of recombinant human MAO-A (active motif 31502) at 30 uM using luciferin as substrate incubated for 15 mins followed by substrate addition and measured after 60 mins by luminescence based method relative to control; conditions: probe luciferin
T1 sequence (P21397 whole entry): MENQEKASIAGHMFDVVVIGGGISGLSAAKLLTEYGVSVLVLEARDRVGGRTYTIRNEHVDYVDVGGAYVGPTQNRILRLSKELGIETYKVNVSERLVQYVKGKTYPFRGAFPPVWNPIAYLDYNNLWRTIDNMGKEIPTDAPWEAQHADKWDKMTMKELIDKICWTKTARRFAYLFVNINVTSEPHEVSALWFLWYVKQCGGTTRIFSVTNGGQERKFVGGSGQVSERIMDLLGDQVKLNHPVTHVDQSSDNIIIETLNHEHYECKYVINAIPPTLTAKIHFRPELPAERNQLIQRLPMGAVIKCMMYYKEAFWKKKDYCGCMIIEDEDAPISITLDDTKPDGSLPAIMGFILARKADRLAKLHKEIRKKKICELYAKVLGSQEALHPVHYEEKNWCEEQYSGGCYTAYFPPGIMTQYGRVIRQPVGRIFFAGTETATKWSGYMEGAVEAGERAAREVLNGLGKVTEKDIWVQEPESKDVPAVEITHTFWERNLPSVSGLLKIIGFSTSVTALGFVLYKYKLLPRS
Method in brief: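 Recombinant human MAO-A was measured with the MAO-Glo kit, modified. Compounds were in DMSO (1% DMSO final) and preincubated with enzyme 15 min at room temperature. Luciferin-derivative substrate was then added and the reaction run 60 min at room temperature. Luciferase detection reagent was added for 20 min and luminescence read. Buffer without enzyme served as the 100% inhibition control; DMSO alone as the no-inhibition control. Percent inhibition = (Max − signal)/(Max − Min)×100.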

[24] = Stability in simulated gastric acid assessed as compound remaining at pH 1.2 incubated for 1 hr; format: ADME; conditions: read-out: Stability
[25] = Stability in simulated gastric acid assessed as compound remaining at pH 1.2 incubated for 2 hrs; format: ADME; conditions: read-out: Stability
[26] = Stability in human liver microsomes assessed as half life at 1.5 uM preincubated for 5 mins with NADPH and measured after 45 mins by LC/MS analysis; format: ADME, Microsome; conditions: liver microsomes
Method in brief: (§2)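 Compound solution at 1.5 µM with 0.75 mg/mL microsomes (before NADPH addition) was preincubated 5 min at 37 °C. Reactions were started with NADPH (6 mM stock). Samples were quenched with acetonitrile containing internal standard at 0, 5, 15, 30 and 45 min, then centrifuged, and the supernatant was diluted with water for LC/MS. Runs were in duplicate. T1/2 = ln2/k from the log-linear slope, and CLint was derived from T1/2.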

[27] = Stability in human liver microsomes assessed as intrinsic clearance at 1.5 uM preincubated for 5 mins with NADPH and measured after 45 mins by LC/MS analysis; format: ADME, Microsome; conditions: read-out: CLH; method in brief: as §2
[28] = Stability in human liver microsomes assessed as compound remaining at 1.5 uM preincubated for 5 mins with NADPH and measured after 45 mins by LC/MS analysis; format: ADME, Microsome; conditions: liver microsomes, read-out: Stability; method in brief: as §2

| SMILES | solubility [5] [µg/mL] | Ratio [7] | Ratio [8] | MIC [9] [µg/mL] | MIC [10] [µg/mL] | MIC [11] [µg/mL] | MIC [12] [µg/mL] | Ratio [13] | Ratio [14] | MIC [15] [µg/mL] | MIC [16] [µg/mL] | MIC [17] [µg/mL] | MIC [18] [µg/mL] | IC50 [19] [µM] | remaining at 1.5 h [20] [%] | remaining at 0.5 h [22] [%] | inhibition at 1 h, 30 µM [23] [%] | remaining at 1 h [24] [%] | remaining at 2 h [25] [%] | further results |
| --- | --- | --- | --- | --- | --- | --- | --- | --- | --- | --- | --- | --- | --- | --- | --- | --- | --- | --- | --- | --- |
| CC(=O)NC[C@H]1CN(c2ccc(-c3ccc(/C=N/N4CCN(C)CC4)cc3)c(F)c2)C(=O)O1 | 11.9 (≈ 26.2 µM) |  |  |  |  |  |  |  |  |  |  |  |  |  |  |  |  |  |  | Drug metabolism [1]: Metabolite_Detected; Drug metabolism [2]: Metabolite_Detected; Drug metabolism [3]: Metabolite_Detected; half-life [4]: 2.7 h; Drug metabolism [6]: Metabolite_Detected |
| CC(=O)NC[C@H]1CN(c2ccc(-c3ccc(/C=N/N4CCOCC4)nc3)c(F)c2)C(=O)O1 |  | 2 - 4 | 2 - 4 | 0.125 (≈ 0.283 µM) | 0.25 (≈ 0.566 µM) | 0.25 to 0.5 (≈ 0.566 to 1.13 µM) | 1 (≈ 2.27 µM) | 2 - 4 | 2 - 4 | 0.25 to 0.5 (≈ 0.566 to 1.13 µM) | 0.25 (≈ 0.566 µM) | 0.125 (≈ 0.283 µM) | 0.25 (≈ 0.566 µM) |  |  |  |  |  |  |  |
| CC(=O)NC[C@H]1CN(c2ccc(-c3ccc(/C=N/N4CCSCC4)c(O)c3)c(F)c2)C(=O)O1 |  |  |  | 0.125 (≈ 0.265 µM) | 0.125 (≈ 0.265 µM) | 0.125 to 0.25 (≈ 0.265 to 0.529 µM) | 0.125 to 0.25 (≈ 0.265 to 0.529 µM) |  |  | 0.125 to 0.25 (≈ 0.265 to 0.529 µM) | 0.125 (≈ 0.265 µM) | 0.125 (≈ 0.265 µM) | 0.125 (≈ 0.265 µM) | > 25 | 82.9 | 96 | 62 | 94.6 | 75.9 | Ratio [21]: 4 - 32 |
| CC(=O)NC[C@H]1CN(c2ccc(-c3ccc(/C=N/N4CCS(=O)(=O)CC4)nc3)c(F)c2)C(=O)O1 | 68 (≈ 139 µM) | 2 - 4 | 2 - 4 | 0.125 (≈ 0.255 µM) | 0.125 (≈ 0.255 µM) | 0.25 to 0.5 (≈ 0.511 to 1.02 µM) | 0.5 (≈ 1.02 µM) | 2 - 4 | 2 - 4 | 0.25 to 0.5 (≈ 0.511 to 1.02 µM) | 0.25 (≈ 0.511 µM) | 0.125 (≈ 0.255 µM) | 0.125 (≈ 0.255 µM) | > 25 | 99.2 | 99.7 | 72 | 99.4 | 98.7 | half-life at 1.5 µM [26]: 6.82 h; CLint scaled at 1.5 µM [27]: 4.25 mL/min/kg; remaining at 0.75 h, 1.5 µM [28]: 93% |
